Assays:
[1] = Metabolic stability in human hepatocytes at 22 uM after 44 hrs; type: ADME, cell-based, Hepatocyte
[2] = Metabolic stability in rat hepatocytes at 22 uM after 44 hrs; type: ADME, cell-based, Hepatocyte
[3] = tested on: Plasmodium berghei; experiment: Antimalarial activity against Plasmodium berghei infected in Swiss Webster mouse assessed as mouse survival rate at 100 mg/kg administered once daily via oral gavage for 4 consecutive days beginning 1 hr after infection measured on day 4 post infection relative to control; type: functional
Method in brief: (§1)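 Mice given an intraperitoneal injection of P. berghei-infected erythrocytes taken from a previously infected animal. Oral dosing once daily for 4 consecutive days, starting 1 h after infection. Vehicle: polyethylene glycol 300/propylene glycol/water (weight ratio 55/25/20). Percent survival recorded daily from day 4 to day 20. Chloroquine 30 mg/kg and vehicle-only groups served as controls.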

[4] = tested on: Plasmodium berghei; experiment: Antimalarial activity against Plasmodium berghei infected in Swiss Webster mouse assessed as mouse survival rate at 33 mg/kg administered once daily via oral gavage for 4 consecutive days beginning 1 hr after infection measured on day 4 post infection relative to control; type: functional
Method in brief: (§2)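 P. berghei-infected erythrocytes taken from a previously infected mouse were injected intraperitoneally. Oral dosing, once daily for 4 consecutive days, began 1 h after infection, in polyethylene glycol 300/propylene glycol/water (55/25/20 by weight). Chloroquine at 30 mg/kg was the positive control, with a vehicle-only group. Percent survival was recorded daily from day 4 to day 20.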

[5] = tested on: Plasmodium berghei; experiment: Antimalarial activity against Plasmodium berghei infected in Swiss Webster mouse assessed as mouse survival rate at 11 mg/kg administered once daily via oral gavage for 4 consecutive days beginning 1 hr after infection measured on day 4 post infection relative to control; type: functional; method in brief: as §2
[6] = tested on: Plasmodium berghei; experiment: Antimalarial activity against Plasmodium berghei infected in Swiss Webster mouse assessed as mouse survival rate at 0.4 mg/kg administered once daily via oral gavage for 4 consecutive days beginning 1 hr after infection measured on day 4 post infection relative to control; type: functional; method in brief: as §1
[7] = tested on: Plasmodium berghei; experiment: Antimalarial activity against Plasmodium berghei infected in Swiss Webster mouse assessed as mouse survival rate at 0.1 mg/kg administered once daily via oral gavage for 4 consecutive days beginning 1 hr after infection measured on day 4 post infection relative to control; type: functional; method in brief: as §1
[8] = tested on: Plasmodium berghei; experiment: Antimalarial activity against Plasmodium berghei infected in Swiss Webster mouse assessed as mouse survival rate at 3.7 mg/kg administered once daily via oral gavage for 4 consecutive days beginning 1 hr after infection measured on day 5 post infection relative to control; type: functional; method in brief: as §2
[9] = tested on: Plasmodium berghei; experiment: Antimalarial activity against Plasmodium berghei infected in Swiss Webster mouse assessed as mouse survival rate at 0.1 mg/kg administered once daily via oral gavage for 4 consecutive days beginning 1 hr after infection measured on day 5 post infection relative to control; type: functional; method in brief: as §1
[10] = tested on: Plasmodium berghei; experiment: Antimalarial activity against Plasmodium berghei infected in Swiss Webster mouse assessed as mouse survival rate at 33 mg/kg administered once daily via oral gavage for 4 consecutive days beginning 1 hr after infection measured on day 6 post infection relative to control; type: functional; method in brief: as §2
[11] = tested on: Plasmodium berghei; experiment: Antimalarial activity against Plasmodium berghei infected in Swiss Webster mouse assessed as mouse survival rate at 11 mg/kg administered once daily via oral gavage for 4 consecutive days beginning 1 hr after infection measured on day 6 post infection relative to control; type: functional; method in brief: as §2
[12] = tested on: Plasmodium berghei; experiment: Antimalarial activity against Plasmodium berghei infected in Swiss Webster mouse assessed as mouse survival rate at 3.7 mg/kg administered once daily via oral gavage for 4 consecutive days beginning 1 hr after infection measured on day 6 post infection relative to control; type: functional; method in brief: as §2
[13] = tested on: Plasmodium berghei; experiment: Antimalarial activity against Plasmodium berghei infected in Swiss Webster mouse assessed as mouse survival rate at 0.4 mg/kg administered once daily via oral gavage for 4 consecutive days beginning 1 hr after infection measured on day 6 post infection relative to control; type: functional; method in brief: as §1
[14] = tested on: Plasmodium berghei; experiment: Antimalarial activity against Plasmodium berghei infected in Swiss Webster mouse assessed as mouse survival rate at 100 mg/kg administered once daily via oral gavage for 4 consecutive days beginning 1 hr after infection measured on day 7 post infection relative to control; type: functional; method in brief: as §1
[15] = tested on: Plasmodium berghei; experiment: Antimalarial activity against Plasmodium berghei infected in Swiss Webster mouse assessed as mouse survival rate at 33 mg/kg administered once daily via oral gavage for 4 consecutive days beginning 1 hr after infection measured on day 7 post infection relative to control; type: functional; method in brief: as §2
[16] = tested on: Plasmodium berghei; experiment: Antimalarial activity against Plasmodium berghei infected in Swiss Webster mouse assessed as mouse survival rate at 3.7 mg/kg administered once daily via oral gavage for 4 consecutive days beginning 1 hr after infection measured on day 7 post infection relative to control; type: functional; method in brief: as §2
[17] = tested on: Plasmodium berghei; experiment: Antimalarial activity against Plasmodium berghei infected in Swiss Webster mouse assessed as mouse survival rate at 0.4 mg/kg administered once daily via oral gavage for 4 consecutive days beginning 1 hr after infection measured on day 7 post infection relative to control; type: functional; method in brief: as §1
[18] = tested on: Plasmodium berghei; experiment: Antimalarial activity against Plasmodium berghei infected in Swiss Webster mouse assessed as mouse survival rate at 33 mg/kg administered once daily via oral gavage for 4 consecutive days beginning 1 hr after infection measured on day 8 post infection relative to control; type: functional; method in brief: as §2
[19] = tested on: Plasmodium berghei; experiment: Antimalarial activity against Plasmodium berghei infected in Swiss Webster mouse assessed as mouse survival rate at 11 mg/kg administered once daily via oral gavage for 4 consecutive days beginning 1 hr after infection measured on day 8 post infection relative to control; type: functional; method in brief: as §2
[20] = tested on: Plasmodium berghei; experiment: Antimalarial activity against Plasmodium berghei infected in Swiss Webster mouse assessed as mouse survival rate at 100 mg/kg administered once daily via oral gavage for 4 consecutive days beginning 1 hr after infection measured on day 10 post infection relative to control; type: functional; method in brief: as §1
[21] = tested on: Plasmodium berghei; experiment: Antimalarial activity against Plasmodium berghei infected in Swiss Webster mouse assessed as mouse survival rate at 100 mg/kg administered once daily via oral gavage for 4 consecutive days beginning 1 hr after infection measured on day 12 post infection relative to control; type: functional; method in brief: as §1
[22] = tested on: Plasmodium berghei; experiment: Antimalarial activity against Plasmodium berghei infected in Swiss Webster mouse assessed as mouse survival rate at 33 mg/kg administered once daily via oral gavage for 4 consecutive days beginning 1 hr after infection measured on day 13 post infection relative to control; type: functional; method in brief: as §2
[23] = tested on: Plasmodium berghei; experiment: Antimalarial activity against Plasmodium berghei infected in Swiss Webster mouse assessed as mouse survival rate at 100 mg/kg administered once daily via oral gavage for 4 consecutive days beginning 1 hr after infection measured on day 14 post infection relative to control; type: functional; method in brief: as §1
[24] = tested on: Plasmodium berghei; experiment: Antimalarial activity against Plasmodium berghei infected in Swiss Webster mouse assessed as mouse survival rate at 33 mg/kg administered once daily via oral gavage for 4 consecutive days beginning 1 hr after infection measured on day 14 post infection relative to control; type: functional; method in brief: as §2
[25] = tested on: Plasmodium falciparum; experiment: Antimalarial activity against Plasmodium falciparum 3D7 0087/N9 infected in NOD/SCID IL2R gamma null mouse assessed as reduction in parasitemia administered once daily via oral gavage for 4 consecutive days measured on day 4 post infection; type: functional; conditions: 3D7 0087/N9, po, 96 h
Method in brief: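 Human-erythrocyte-engrafted NODscidIL2Rγnull mice carrying P. falciparum Pf3D70087/N9 in peripheral blood; compound given orally once daily for four consecutive days.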

[26] = tested on: Plasmodium berghei; experiment: Antimalarial activity against Plasmodium berghei infected in Swiss Webster mouse assessed as mouse survival rate at 1.2 mg/kg administered once daily via oral gavage for 4 consecutive days beginning 1 hr after infection measured on day 4 post infection relative to control; type: functional; method in brief: as §1
[27] = tested on: Plasmodium berghei; experiment: Antimalarial activity against Plasmodium berghei infected in Swiss Webster mouse assessed as mouse survival rate at 1.2 mg/kg administered once daily via oral gavage for 4 consecutive days beginning 1 hr after infection measured on day 5 post infection relative to control; type: functional; method in brief: as §1

| Structure (SMILES) | Stability [1] | Stability [2] | survival at 100 mg/kg [3] | survival at 33 mg/kg [4] | survival at 11 mg/kg [5] | survival at 0.4 mg/kg [6] | survival at 0.1 mg/kg [7] | survival at 3.7 mg/kg [8] | survival at 0.1 mg/kg [9] | survival at 33 mg/kg [10] | survival at 11 mg/kg [11] | survival at 3.7 mg/kg [12] | survival at 0.4 mg/kg [13] | survival at 100 mg/kg [14] | survival at 33 mg/kg [15] | survival at 3.7 mg/kg [16] | survival at 0.4 mg/kg [17] | survival at 33 mg/kg [18] | survival at 11 mg/kg [19] | survival at 100 mg/kg [20] | other results |
| --- | --- | --- | --- | --- | --- | --- | --- | --- | --- | --- | --- | --- | --- | --- | --- | --- | --- | --- | --- | --- | --- |
| Cc1c(Oc2cnc(C(=O)N3CC(O)(C(C)C)C3)cn2)ccc2c1B(O)OC2 | Stable | Stable | 100% | 100% | 100% | 100% | 100% | 100% | 100% | 100% | 100% | 100% | 100% | 100% | 100% | 0% | 0% | 100% | 60% | 100% | survival at 100 mg/kg [21]: 100%; survival at 33 mg/kg [22]: 100%; survival at 100 mg/kg [23]: 100%; survival at 33 mg/kg [24]: 0%; ED90 [25]: < 5 mg/kg |
| CCC1(O)CN(C(=O)c2cnc(Oc3ccc4c(c3C)B(O)OC4)cn2)C1 | Stable | Stable | 100% | 100% | 100% | 100% | 100% | 100% | 100% | 100% | 100% | 100% | 100% | 100% | 100% | 0% | 0% | 100% | 0% | 100% | survival at 1.2 mg/kg [26]: 100%; survival at 1.2 mg/kg [27]: 100%; survival at 100 mg/kg [21]: 100%; survival at 33 mg/kg [22]: 20%; survival at 100 mg/kg [23]: 0%; survival at 33 mg/kg [24]: 0%; ED90 [25]: 0.84 mg/kg |
| Cc1c(Oc2cnc(C(=O)N3CC(C)(O)C3)cn2)ccc2c1B(O)OC2 | Stable | Stable | 100% | 100% | 100% | 100% | 100% | 100% | 100% | 100% | 100% | 100% | 100% | 100% | 100% | 60% | 0% | 100% | 100% | 100% | survival at 1.2 mg/kg [26]: 100%; survival at 1.2 mg/kg [27]: 100%; survival at 100 mg/kg [21]: 100%; survival at 33 mg/kg [22]: 100%; survival at 100 mg/kg [23]: 60%; survival at 33 mg/kg [24]: 0%; ED90 [25]: 0.85 mg/kg |
| Cc1c(Oc2cnc(C(=O)N3CC(O)(C(F)(F)F)C3)cn2)ccc2c1B(O)OC2 | Stable | Stable | 100% | 100% | 100% | 100% | 100% | 100% | 100% | 100% | 100% | 100% | 100% | 100% | 100% | 0% | 0% | 100% | 0% | 100% | survival at 100 mg/kg [21]: 100%; survival at 33 mg/kg [22]: 50%; survival at 100 mg/kg [23]: 100%; survival at 33 mg/kg [24]: 0%; ED90 [25]: < 5 mg/kg |

Source: ChEMBL document CHEMBL4038305, “Benzoxaborole Antimalarial Agents. Part 5. Lead Optimization of Novel Amide Pyrazinyloxy Benzoxaboroles and Identification of a Preclinical Candidate” (J Med Chem, 2017)
